Key:
[1] = Half life in Wistar rat spleen at 30 mg/kg, po by HPLC analysis; type: ADME, organism-based
Outline: (§1)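 Tissue distribution in male Wistar rats given oral 10, 15 or 30 mg/kg; heart, liver, spleen, lung, kidney and brain collected predose and 0.5–72 h post-dose (n = 6 per time). Tissue rinsed in saline, homogenised 0.25 g/1 mL saline, methanol extraction, dried under nitrogen, reconstituted in methanol. Analysis by reverse-phase C18 HPLC, acetonitrile/water 60:40, 1.0 mL/min, ambient temperature.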

[2] = MRT (0 to infinity) in Wistar rat lung at 30 mg/kg, po by HPLC analysis; type: ADME, organism-based
Outline: (§2)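 Male Wistar rats (180 ± 20 g) received a single oral dose of 10, 15 or 30 mg/kg. Tissues were collected at 0, 0.5, 1, 2, 4, 6, 8, 12, 24, 48 and 72 h (n = 6 per point). Samples of 0.25 g were rinsed, then homogenized in saline (0.25 g/1 mL) and centrifuged at 10,000 × g. Supernatant was methanol-extracted, dried under nitrogen at 50 °C and reconstituted in methanol. Analysis was by C18 HPLC (acetonitrile 60% / water 40%, 1.0 mL/min).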

[3] = AUC (0 to 72 hrs) in Wistar rat kidney at 10 mg/kg, po by HPLC analysis; type: ADME, organism-based; parameters: dose 10 mg/kg, time < 72 hr, route oral
Outline: (§3)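 Wistar rats (180 ± 20 g) were dosed orally at 10, 15 or 30 mg/kg. Heart, liver, spleen, lung, kidney and brain were collected at 0–72 h (n = 6 per point). Tissue was rinsed, blotted and homogenized in saline (0.25 g/1 mL), then spun at 10,000 × g. Supernatant was methanol-extracted, dried under nitrogen at 50 °C, reconstituted in methanol and run on C18 HPLC (acetonitrile 60%/water 40%, 1.0 mL/min).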

[4] = Cmax in Wistar rat brain at 15 mg/kg, po by HPLC analysis; type: ADME, organism-based; parameters: dose 15 mg/kg, route oral; outline: as §3
[5] = MRT (0 to infinity) in Wistar rat spleen at 30 mg/kg, po by HPLC analysis; type: ADME, organism-based; outline: as §2
[6] = AUC (0 to 72 hrs) in Wistar rat Heart at 30 mg/kg, po by HPLC analysis; type: ADME, organism-based; parameters: time < 72 hr, dose 30 mg/kg, route oral; outline: as §3
Rattus norvegicus = test: Antihypertensive activity in spontaneous hypertensive rat model assessed as reduction in mean blood pressure at 15 mg/kg, po after 4 hrs; type: functional
Outline: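 Male SHRs (250 ± 20 g) were randomized, 6 per group. Compound was suspended in 0.5% sodium carboxymethyl cellulose and given orally; vehicle-only negative control. Mean blood pressure was calculated as (SBP − DBP)/3 + DBP from systolic and diastolic readings over the time course. Data are mean ± SD, with p < 0.05 taken as significant.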

[7] = MRT (0 to infinity) in Wistar rat kidney at 15 mg/kg, po by HPLC analysis; type: ADME, organism-based; outline: as §2
[8] = Tmax in Wistar rat brain at 15 mg/kg, po by HPLC analysis; type: ADME, organism-based; outline: as §2
[9] = Cmax in Wistar rat heart at 15 mg/kg, po by HPLC analysis; type: ADME, organism-based; parameters: dose 15 mg/kg, route oral; outline: as §1
[10] = Cmax in Wistar rat spleen at 10 mg/kg, po by HPLC analysis; type: ADME, organism-based; parameters: dose 10 mg/kg, route oral; outline: as §1
[11] = MRT (0 to 72 hrs) in Wistar rat kidney at 30 mg/kg, po by HPLC analysis; type: ADME, organism-based; outline: as §1
[12] = Half life in Wistar rat lung at 15 mg/kg, po by HPLC analysis; type: ADME, organism-based; outline: as §1
[13] = MRT (0 to 72 hrs) in Wistar rat brain at 15 mg/kg, po by HPLC analysis; type: ADME, organism-based; outline: as §1
[14] = AUC (0 to 72 hrs) in Wistar rat brain at 10 mg/kg, po by HPLC analysis; type: ADME, organism-based; parameters: time < 72 hr, dose 10 mg/kg, route oral; outline: as §3
[15] = Toxicity in ICR mouse assessed as mortality at 1500 mg/kg, ig after 2 weeks; type: organism-based; details: in vivo, po
[16] = Half life in Wistar rat liver at 30 mg/kg, po by HPLC analysis; type: ADME, organism-based; outline: as §1
[17] = Half life in Wistar rat Heart at 30 mg/kg, po by HPLC analysis; type: ADME, organism-based; outline: as §1
[18] = AUC (0 to 72 hrs) in Wistar rat spleen at 30 mg/kg, po by HPLC analysis; type: ADME, organism-based; parameters: dose 30 mg/kg, time < 72 hr, route oral; outline: as §3
[19] = Half life in Wistar rat spleen at 10 mg/kg, po by HPLC analysis; type: ADME, organism-based; outline: as §1
[20] = Half life in Wistar rat brain at 30 mg/kg, po by HPLC analysis; type: ADME, organism-based; outline: as §1
[21] = Half life in Wistar rat liver at 10 mg/kg, po by HPLC analysis; type: ADME, organism-based; outline: as §1
[22] = Tmax in Wistar rat lung at 30 mg/kg, po by HPLC analysis; type: ADME, organism-based; outline: as §2
[23] = Tmax in Wistar rat kidney at 10 mg/kg, po by HPLC analysis; type: ADME, organism-based; outline: as §2
[24] = Cmax in Wistar rat liver at 10 mg/kg, po by HPLC analysis; type: ADME, organism-based; parameters: dose 10 mg/kg, route oral; outline: as §1
[25] = AUC (0 to 72 hrs) in Wistar rat lung at 10 mg/kg, po by HPLC analysis; type: ADME, organism-based; parameters: time < 72 hr, dose 10 mg/kg, route oral; outline: as §3
[26] = AUC (0 to 72 hrs) in Wistar rat lung at 15 mg/kg, po by HPLC analysis; type: ADME, organism-based; parameters: dose 15 mg/kg, time < 72 hr, route oral; outline: as §3
[27] = AUC (0 to 72 hrs) in Wistar rat liver at 30 mg/kg, po by HPLC analysis; type: ADME, organism-based; parameters: time < 72 hr, dose 30 mg/kg, route oral; outline: as §3
[28] = Tmax in Wistar rat liver at 15 mg/kg, po by HPLC analysis; type: ADME, organism-based; outline: as §2
[29] = MRT (0 to infinity) in Wistar rat liver at 30 mg/kg, po by HPLC analysis; type: ADME, organism-based; outline: as §2
[30] = AUC (0 to infinity) in Wistar rat lung at 30 mg/kg, po by HPLC analysis; type: ADME, organism-based; parameters: dose 30 mg/kg, route oral, time infinity; outline: as §3
[31] = Cmax in Wistar rat lung at 10 mg/kg, po by HPLC analysis; type: ADME, organism-based; parameters: dose 10 mg/kg, route oral; outline: as §1
[32] = Cmax in Wistar rat kidney at 15 mg/kg, po by HPLC analysis; type: ADME, organism-based; parameters: dose 15 mg/kg, route oral; outline: as §1
[33] = MRT (0 to 72 hrs) in Wistar rat plasma at 30 mg/kg, po by HPLC analysis; type: ADME, organism-based
Outline: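 Male Wistar rats (180 ± 20 g), 6 per dose group, each given a single oral dose. Blood was drawn by retro-orbital puncture into heparin at predose and at 0.5, 1, 2, 4, 6, 8, 12, 24, 48 and 72 h, then spun at 4000 × g and 4 °C. Plasma with internal standard was acetonitrile-precipitated, filtered and run on reverse-phase C18 HPLC (0.02 mol/L KH2PO4 55% / acetonitrile 45%, 1.0 mL/min). Calibration standards were 0.1–10 µg/mL, fitted by peak-height ratio with 1/conc² weighting.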

[34] = Cmax in Wistar rat kidney at 10 mg/kg, po by HPLC analysis; type: ADME, organism-based; parameters: dose 10 mg/kg, route oral; outline: as §1
[35] = AUC (0 to infinity) in Wistar rat brain at 15 mg/kg, po by HPLC analysis; type: ADME, organism-based; parameters: dose 15 mg/kg, time infinity, route oral; outline: as §3
[36] = AUC (0 to infinity) in Wistar rat lung at 15 mg/kg, po by HPLC analysis; type: ADME, organism-based; parameters: dose 15 mg/kg, route oral, time infinity; outline: as §3
[37] = MRT (0 to infinity) in Wistar rat kidney at 10 mg/kg, po by HPLC analysis; type: ADME, organism-based; outline: as §2

Question: Which half-life [1] does the source give for `CCCCC1=NC2(CCCC2)C(=O)N1Cc1ccc2c(ccn2-c2ccccc2-c2nnn[nH]2)c1` here?
Answer: Its half-life is 13.4 h.

Question: And the MRT inf [2]?
Answer: Its MRT inf is 4.1 h.

Question: What about the AUC(0-t) at 72 h [3] of the same molecule?
Answer: The AUC(0-t) at 72 h was 4340 ng·h/mL.

Question: What about the Cmax [4] of the same molecule?
Answer: The Cmax was 93.3 ng/mL.

Question: What about the MRT inf [5] of the same molecule?
Answer: The MRT inf was 20.4 h.

Question: And the AUC(0-t) at 72 h [6]?
Answer: Its AUC(0-t) at 72 h is 7360 ng·h/mL.

Question: What about the Activity (Rattus norvegicus) of the same molecule?
Answer: Its Activity is 40.62 mmHg.

Question: What about the MRT inf [7] of the same molecule?
Answer: Its MRT inf is 29.4 h.

Question: What about the Tmax [8] of the same molecule?
Answer: The Tmax was 4.83 h.

Question: And the Cmax [9]?
Answer: Its Cmax is 283 ng/mL.

Question: What about the Cmax [10] of the same molecule?
Answer: The Cmax was 348 ng/mL.

Question: What about the MRT last [11] of the same molecule?
Answer: The MRT last was 24.9 h.

Question: What about the half-life [12] of the same molecule?
Answer: The half-life was 2.46 h.

Question: What about the MRT last [13] of the same molecule?
Answer: The MRT last was 11.6 h.

Question: And the AUC(0-t) at 72 h [14]?
Answer: Its AUC(0-t) at 72 h is 346 ng·h/mL.

Question: What about the mortality at 336 h [15] of the same molecule?
Answer: Its mortality at 336 h is 50%.

Question: What about the half-life [16] of the same molecule?
Answer: Its half-life is 2.12 h.

Question: And the half-life [17]?
Answer: The half-life was 20.2 h.

Question: What about the AUC(0-t) at 72 h [18] of the same molecule?
Answer: Its AUC(0-t) at 72 h is 18900 ng·h/mL.

Question: And the half-life [19]?
Answer: Its half-life is 17.9 h.

Question: And the half-life [20]?
Answer: The half-life was 2.99 h.

Question: And the half-life [21]?
Answer: The half-life was 2.33 h.

Question: What about the Tmax [22] of the same molecule?
Answer: Its Tmax is 2 h.

Question: And the Tmax [23]?
Answer: Its Tmax is 1.17 h.

Question: What about the Cmax [24] of the same molecule?
Answer: Its Cmax is 721 ng/mL.

Question: And the AUC(0-t) at 72 h [25]?
Answer: The AUC(0-t) at 72 h was 745 ng·h/mL.

Question: And the AUC(0-t) at 72 h [26]?
Answer: The AUC(0-t) at 72 h was 1350 ng·h/mL.

Question: And the AUC(0-t) at 72 h [27]?
Answer: The AUC(0-t) at 72 h was 14500 ng·h/mL.

Question: What about the Tmax [28] of the same molecule?
Answer: The Tmax was 2 h.

Question: What about the MRT inf [29] of the same molecule?
Answer: Its MRT inf is 5.49 h.

Question: What about the AUC(0-inf) [30] of the same molecule?
Answer: The AUC(0-inf) was 2410 ng·h/mL.

Question: And the Cmax [31]?
Answer: The Cmax was 62.1 ng/mL.

Question: And the Cmax [32]?
Answer: Its Cmax is 210 ng/mL.

Question: And the MRT last [33]?
Answer: The MRT last was 12.9 h.

Question: What about the Cmax [34] of the same molecule?
Answer: The Cmax was 180 ng/mL.

Question: What about the AUC(0-inf) [35] of the same molecule?
Answer: Its AUC(0-inf) is 1180 ng·h/mL.

Question: What about the AUC(0-inf) [36] of the same molecule?
Answer: Its AUC(0-inf) is 1350 ng·h/mL.

Question: And the MRT inf [37]?
Answer: Its MRT inf is 25.3 h.

— ChEMBL document CHEMBL3872205, “Design, synthesis and evaluation of novel potent angiotensin II receptor 1 antagonists” (Eur J Med Chem, 2016)
